# Bioassay records from PubChem.
# XiGFP reactiv = X-chromosome reactivation activator; XiGFP mouse fibroblasts, % GFP-positive cells imaging, 3 d; cells co-treated with 5-aza-dC sensitizer; scaled so ellipticine positive control = 100%; activation, % at 7.58 µM; AID 743238; 0.055% of 360,000 active;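 active means mean normalized replicate activation at least 10% and every replicate at or above 10%; inconclusive means only one of the two criteria met; inactive means mean below 10% and not all replicates reach 10%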
#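 System: SV40-immortalized XiGFP fibroblast cells, line 68-5-11 / Incubation: 3-day compound exposure, then 15 min fixation at room temperature / Compound: single concentration per compound, delivered by pin transfer / Buffer or medium: DMEM plus 5-aza-dC sensitizer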
# ARNT-TACC3 inh = disruptors of human ARNT/TACC3 interaction; AlphaScreen His-ARNT PAS-B/GST-TACC3 binding, luminescence; TACC3 fragment carries E629A point mutation; inhibition, % at 9.99 µM; 0.66% of 390,000 active; AID 623870;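 active means mean inhibition of replicates at least 50% and at least half of replicates each reaching 50%; inconclusive means half or more replicates reach 50% but mean below 50%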
# FN deposit inh = fibronectin deposition inhibition; inhibition, % at 12.6 µM; AID 743247; 0.086% of 350,000 active; AH1F fibroblasts, Alexa488-fibronectin deposition fluorescence, overnight;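 active means mean inhibition across replicates of 30% or more, regardless of how many single replicates reach that level; inconclusive means mean under 30% yet at least half of replicates reach 30%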
#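 Assay system: AH1F fibroblasts / Quantity: 10000 cells per well / Medium: DMEM plus 2% serum, read in PBS / Reagent: labelled fibronectin 24 nM / Dosing: single dose, pinned / Times: 1 h cell attachment, overnight exposure to compound and label / Signal: fluorescence, ex 485 nm, em 525 nm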
# DENV2 CPE = DENV2-induced cell death inhibition. 1.7% of 350,000 active. DENV2-infected cells, cytopathic effect rescue, plate reader. CPE inhibition, % at 9.99 µM; in the data active means CPE inhibition above about 20%, passing the limit was not always enough; inconclusive means no clear call, values can overlap the other calls; tested in BHK-21 cells
# FGF22 binding = shifts melting point of recombinant human FGF22; Q9HCT0; recombinant FGF22 thermal shift, SYPRO orange fluorescence; percent of sucrose octasulfate shift, DMSO zero; activity (Tm shift, normalised), % at 9.99 µM; 1.5% of 340,000 active; AID 651658;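 active means mean Tm shift, scaled 0 neutral to 100 positive control, at about 1.3% or above, every replicate too, limit read from the data; inconclusive means no clear call, values can overlap the other calls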
# Target sequence (Q9HCT0 whole entry, looked up): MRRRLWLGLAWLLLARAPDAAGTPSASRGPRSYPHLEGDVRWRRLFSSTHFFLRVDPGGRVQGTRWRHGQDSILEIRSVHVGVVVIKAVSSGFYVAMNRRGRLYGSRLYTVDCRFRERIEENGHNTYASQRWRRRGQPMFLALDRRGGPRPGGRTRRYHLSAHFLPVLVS
# SIRT5 inh = sirtuin-5 (human) deacylase inhibition. AID 652115. 1.1% of 330,000 active. Purified SirT5, succinyl-peptide AMC, trypsin-coupled fluorescence. inhibition, % at 15 µM. Q9NXA8; in the data active means inhibition above about 15%; inconclusive means no clear call, values can overlap the other calls
# Target sequence (Q9NXA8 whole entry, looked up): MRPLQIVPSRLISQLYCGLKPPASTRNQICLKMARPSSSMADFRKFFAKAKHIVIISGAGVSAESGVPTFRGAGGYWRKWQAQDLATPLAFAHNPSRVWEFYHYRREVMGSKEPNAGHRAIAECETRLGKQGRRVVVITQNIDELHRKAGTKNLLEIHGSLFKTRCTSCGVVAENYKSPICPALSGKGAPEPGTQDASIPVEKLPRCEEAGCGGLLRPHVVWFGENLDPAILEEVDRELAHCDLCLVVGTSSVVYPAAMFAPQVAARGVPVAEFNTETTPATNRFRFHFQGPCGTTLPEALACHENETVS
# ARNT Alpha ctr = AlphaScreen artifact in ARNT/TACC3 counter-screen; AC50, µM (titrated, usually from 68 µM); 50% of 1,200 active; shares compounds with ARNT-TACC3 inh; His-ARNT PASB-GST AlphaScreen artifact counter-screen, luminescence;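 active means every separate test run was called active for a drop in luminescence, with AC50 within twice the top valid dose, actives reach about 71 µM in these data; inconclusive means the separate test runs disagree in their calls; inactive means all runs inactive, including signal change in the wrong direction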
# A number is an active result; i = inactive; ? = inconclusive; nt = no result shown; + = active, no number; ! = not confirmed by another sample. An excerpt weighted towards active compounds, which were near 3.8% of everything screened.
SMILES,XiGFP reactiv,ARNT-TACC3 inh,FN deposit inh,DENV2 CPE,FGF22 binding,SIRT5 inh,ARNT Alpha ctr
CCN(c1ccccc1)S(=O)(=O)c1ccc(NC(=O)c2nc(S(C)(=O)=O)ncc2Cl)cc1,nt,i,nt,nt,nt,nt,nt
COCCN(C(=O)COC(=O)CCOc1ccccc1)c1c(N)n(Cc2ccccc2)c(=O)[nH]c1=O,i,i,i,i,i,i,nt
O=C(CSc1ccc(-c2ccccn2)nn1)NC1CCCC1,i,59.0,i,i,i,i,17.9µM
CC1(C)CC(=O)C=C(Nc2ccccc2N)C1,i,50.6,i,i,i,i,i
C[C@@H]1CN([C@H](C)CO)C(=O)Cc2cc(N(C)C)ccc2O[C@H]1CN(C)Cc1ccc(Oc2ccccc2)cc1,i,52,nt,i,nt,i,15µM
O=C(CSc1n[nH]c(-c2ccccn2)n1)Nc1ccc(F)cc1,i,69.8,i,i,i,i,10.6µM
CNC(=O)C1CC(=O)N(CCc2ccc(OC)cc2)C(=Nc2ccc(OC)cc2)S1 (configuration not stated),nt,i,i,nt,nt,nt,nt
Cc1cc(=O)[nH]c(-n2[nH]c3c(c2=O)CCCC3)n1,nt,58.1,nt,nt,nt,nt,i
CC(=O)N1[C@@H]2c3ccc(/C=C/c4ccccc4)c(=O)n3C[C@H]1[C@H](CO)[C@H]2C(=O)N1CCOCC1,i,nt,nt,i,nt,i,nt
C[C@@H]1CN([C@H](C)CO)C(=O)c2cc(NC(=O)Nc3ccc(F)cc3)ccc2O[C@@H]1CN(C)C,i,i,nt,i,i,i,nt
COc1ccc(NC(=O)N[C@@H]2CC[C@H](CCn3cc(-c4ccccn4)nn3)O[C@H]2CO)cc1,i,59.4,i,i,i,i,50.1µM
CC1(C(O)(C#CC[N+]2(C)CCCCC2)c2ccccc2)CCCC1 (configuration not stated),i,i,i,i,i,i,nt
O=C(O)CSc1cccc2cccnc12,i,60.1,i,i,i,nt,i
CN(C)c1nc(-c2ccccn2)nnc1-c1ccccc1,nt,64,i,nt,nt,nt,1.1µM
COc1cccc(/C=N/NC(=O)C(=O)N2CCCCCC2)c1O,i,60,i,i,i,i,i
COc1ccc(Nc2nc(N)nc(CN3CCOCC3)n2)cc1,nt,39.6,nt,nt,nt,nt,i
Oc1ccc(/C=N/Nc2ncc(Br)cn2)c(O)c1,i,57,i,nt,nt,nt,30µM
C[C@H]1CN([C@@H](C)CO)C(=O)Cc2cc(NC(=O)Nc3cccc4ccccc34)ccc2O[C@H]1CN(C)Cc1ccc(C(=O)O)cc1,i,i,i,i,i,i,nt
Cc1cccc(NC(=O)C2(c3cccs3)CCOCC2)c1,i,i,i,nt,nt,nt,nt
C[C@@H]1CN([C@H](C)CO)C(=O)c2cc(NC(=O)C3CC3)ccc2O[C@@H]1CN(C)Cc1ccc(Oc2ccccc2)cc1,i,i,nt,i,i,i,nt
CC(=O)N1[C@H](CN(CC2CCC2)C(=O)CC2CC2)[C@@H](c2ccccc2)[C@@H]1CO,i,i,i,i,i,i,nt
CC(C)C1Cc2c(sc3ncnc(NN)c23)CO1 (configuration not stated),i,61,i,i,i,i,17µM
c1ccc(CNc2nc(-c3ccccn3)nnc2-c2ccccc2)cc1,nt,nt,nt,nt,nt,nt,0.79µM
O=C(C[C@@H]1CC[C@H]2[C@@H](COC[C@@H](O)CN2Cc2ccccc2)O1)N1CCOCC1,i,i,i,i,i,i,nt
COCC(=O)N1C[C@H]2[C@@H](c3ccccc31)[C@H](CO)N2C(=O)C1CCCC1,i,i,nt,i,i,i,nt
SMILES,XiGFP reactiv,ARNT-TACC3 inh,FN deposit inh,DENV2 CPE,FGF22 binding,SIRT5 inh,ARNT Alpha ctr
COc1cc(OC)c2c(-c3ccccc3)cc(=O)oc2c1C(CCN1CCOCC1)c1ccc(N(C)C)cc1 (configuration not stated),i,i,i,i,i,i,nt
c1ccc(-c2nnc(-c3ccccn3)nn2)nc1,i,74,i,i,i,i,i
Cc1ccc(NC(=O)Nc2ccc(Cl)cn2)cc1,i,i,i,i,i,i,nt
O=C(N[C@H]1CC[C@H](CCn2cc(-c3ccccn3)nn2)O[C@@H]1CO)c1cccnc1,i,82.5,nt,i,i,i,32.9µM
Cc1nn2c(nc1=O)NNC2(C)C(C)(C)C (configuration not stated),i,63.6,i,i,i,i,i
O=C(C[C@@H]1CC[C@H](NC(=O)Nc2cc(F)ccc2F)[C@@H](CO)O1)Nc1ccc(-c2ccccc2)cc1,i,54,i,i,i,i,i
CC(C)N(C[C@H]1[C@H](c2ccccc2)[C@H](CO)N1S(C)(=O)=O)C(=O)CN(C)C,i,i,i,i,i,i,nt
O=C(C[C@H]1C[C@H]2c3cc(NS(=O)(=O)c4ccc(F)cc4)ccc3O[C@H]2[C@@H](CO)O1)N1CCOCC1,i,i,i,i,nt,i,nt
CO[C@H]1CN(C)C(=O)c2ccc(NC(=O)C3CC3)cc2OC[C@@H](C)N(C(=O)C2CCCCC2)C[C@@H]1C,i,i,i,i,i,i,nt
COc1ccc(-c2nc(C#N)c(N3CCCCC3)o2)cc1,i,53.7,i,i,i,i,70.9µM
CC(=O)N(C)C[C@@H]1Oc2ccc(N)cc2CC(=O)N(C)C[C@@H]1C,i,nt,i,nt,nt,nt,nt
O=C(CC(=O)N/N=C/c1ccccc1O)NCc1cccnc1,i,47.7,i,i,i,i,i
CC1=CC(C)(C)N(C(=O)C(C)N2C(=O)c3ccccc3C2=O)c2ccc(C)cc21 (configuration not stated),nt,+,nt,nt,nt,nt,i
CC(C)NC(=O)N(C)C[C@H]1Oc2ccc(N(C)C)cc2CC(=O)N([C@@H](C)CO)C[C@@H]1C,i,60,nt,i,i,i,i
O=C(NCCCn1ccnc1)C(=O)NCC(c1ccco1)N1CCN(c2ccc(F)cc2)CC1 (configuration not stated),i,58.8,i,i,i,i,i
Cc1noc(C)c1NC(=O)Nc1ccc2c(c1)C(=O)N([C@H](C)CO)C[C@H](C)[C@H](CN(C)Cc1ccc(C(F)(F)F)cc1)OCCCC[C@@H](C)O2,i,i,nt,i,i,i,nt
O=c1[nH]c(N2CCOCC2)cc2ccccc12,i,40.6,i,i,i,nt,i
C[C@@H]1CN([C@@H](C)CO)C(=O)Cc2cc(NC(=O)CCN3CCOCC3)ccc2O[C@H]1CN(C)CC1CCCCC1,i,i,nt,i,i,i,nt
CCCN(C)C[C@H]1OCCCC[C@@H](C)Oc2ccc(NC(=O)Nc3ccc(C(F)(F)F)cc3)cc2C(=O)N([C@@H](C)CO)C[C@H]1C,i,i,nt,i,i,i,nt
C[C@@H]1CN([C@@H](C)CO)C(=O)c2cc(NC(=O)c3ccccc3)ccc2O[C@@H](C)CCCCO[C@@H]1CN(C)C(=O)c1ccncc1,i,i,nt,i,i,i,nt
CCCC(=O)N1CC2(C1)CN(C(=O)C1CCCCC1)[C@H](CO)c1[nH]c3cc(OC)ccc3c12,i,nt,nt,i,i,i,nt
C#CCOCCOCCOCCNc1nc(N2CCN(C(=O)Cn3cc(CCCCN)nn3)CC2)nc(N2CCN(C(=O)[C@H](CCCCN)n3cc(CCCC)nn3)CC2)n1,i,32,i,i,i,i,i
C[C@@H]1CCCCO[C@H](CN(C)Cc2ccccc2)[C@H](C)CN([C@H](C)CO)C(=O)c2cc(NC(=O)Nc3ccc(C(F)(F)F)cc3)ccc2O1,i,i,i,i,i,i,nt
C[C@H](CO)N1C[C@H](C)[C@H](CN(C)Cc2cccnc2)Oc2cc(C#CCN(C)C)ccc2S1(=O)=O,i,+,i,i,i,i,i
O=C(CNCc1ccccn1)Nc1cc(C(F)(F)F)ccc1N1CCOCC1,i,58.0,i,i,i,17.3,i
